Laboratory results from ChEMBL document CHEMBL4425150, “l-Cystine Diamides as l-Cystine Crystallization Inhibitors for Cystinuria” (J Med Chem, 2016).
Active and inactive are the calls of the source. No cut-off for these calls is given here.

Assays:
Cystine [1] = test: Inhibition of hexagonal L-cystine plate crystal growth assessed as step velocity for crystal growth rate at 45 uM after 25 mins by atomic force microscopic analysis relative to control
Procedure, shortened: (§1)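 In situ AFM of step velocity on {100} steps of hexagonal L-cystine crystals in aqueous 2 mM L-cystine, with additive at 15, 30 or 45 μM. Result expressed as V/V0, where V0 is the velocity measured first without additive; the value is a range.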

Cystine [2] = test: Inhibition of hexagonal L-cystine plate crystal growth assessed as step velocity for crystal growth rate at 30 uM after 25 mins by atomic force microscopic analysis relative to control; procedure, shortened: as §1
Cystine [3] = test: Inhibition of hexagonal L-cystine plate crystal growth assessed as step velocity for crystal growth rate at 15 uM after 25 mins by atomic force microscopic analysis relative to control; procedure, shortened: as §1
[4] = Half life in pH 7.4 phosphate buffered saline at 100 uM at 37 degC by LC-MS/MS analysis; format: physicochemical; settings: buffer, pH 7.4, 100 µM
Procedure, shortened: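 Compound incubated in pH 7.4 phosphate buffered saline at 37 °C. Disappearance of parent followed over time by LC-MS, and half-life derived from that.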

Cystine [5] = test: Inhibition of L-cystine crystallization assessed as concentration required to double metastable supersaturation range of L-cystine after 72 hrs by OPA/NBC derivatization based fluorescence assay
Procedure, shortened: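 Test solution (5 μL) added to 500 μL supersaturated L-cystine, then held at 25 °C for 72 h and centrifuged (10000 rpm, 4 min). Supernatant diluted 2-fold, reduced with DTT (rt, 10 min), alkylated with iodoacetic acid (rt, 15 min), then derivatized with OPA/NBC (3 min). Fluorescence read at Ex 355/Em 460 nm gives L-cystine concentration. EC2x is the inhibitor concentration doubling the lower-plateau L-cystine level.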

[6] = Drug level in SLC3A1 knock out 129/C57BL6 mouse urine at 29.3 umol/kg, po administered daily through gavage for 1 week measured 4 hrs post last dose by LC-MS/MS analysis; format: ADME, organism-based; settings: read-out: Drug uptake
Procedure, shortened: (§2)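 Male mice, wild-type or Slc3a1 knockout, 4–5 per group, dosed by daily oral gavage at 29.3 μmol/kg for 1 week. Urine from each mouse collected individually over the 4 h right after the last dose. Compound in urine quantified by LC-MS/MS; pre-dose urine also tested.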

Cystine [7] = test: Potency index, ratio of L-cystine dimethyl ester concentration to compound concentration required to double metastable supersaturation range of L-cystine
Procedure, shortened: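 Ratio is the EC2x of L-cystine dimethyl ester divided by the compound's EC2x. EC2x came from 72 h incubation at 25 °C in supersaturated L-cystine, with supernatant L-cystine measured by OPA/NBC fluorescence.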

Cystine [8] = test: Inhibition of hexagonal L-cystine plate crystal growth assessed as reduction in crystal mass yield at 15 to 45 uM after 25 mins by atomic force microscopic analysis
Cystine [9] = test: Inhibition of hexagonal L-cystine plate crystal growth assessed as induction of plate to rod crystal morphology at 15 to 45 uM after 25 mins by atomic force microscopic analysis
Cystine [10] = test: Inhibition of L-cystine stone formation in SLC3A1 knock out 129/C57BL6 mouse model of cystinuria at 29.3 umol/kg, po administered daily through gavage for 4 weeks; format: functional, organism-based
Procedure, shortened: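 Male Slc3a1 knockout mice, groups of six or seven, dosed by daily gavage at 29.3 μmol/kg for 4 weeks. A parallel control group of seven mice received water only. Read-out is the fraction of mice forming stones.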

[11] = Drug level in 129/C57BL6 mouse urine at 29.3 umol/kg, po administered daily through gavage for 1 week measured 4 hrs post last dose by LC-MS/MS analysis; format: ADME, organism-based; settings: read-out: Drug uptake; procedure, shortened: as §2

| Compound | Ratio (Cystine [1]) | Ratio (Cystine [2]) | Ratio (Cystine [3]) | t1/2 [4] [days] | CD (Cystine [5]) [µM] | concentration at 4 h [6] [nM] | Ratio (Cystine [7]) | inhibition (Cystine [8]) | inhibition (Cystine [9]) | inhibition (Cystine [10]) | concentration at 4 h [11] [nM] |
| --- | --- | --- | --- | --- | --- | --- | --- | --- | --- | --- | --- |
| Cl.Cl.N[C@@H](CSSC[C@H](N)C(=O)N1CCOCC1)C(=O)N1CCOCC1 | 0.29 to 0.53 | 0.34 to 0.58 | 0.44 to 0.65 | 46.2 | 0.86 | 2090 | 7.4 | Active | Active | inactive |  |
| COC(=O)[C@@H](N)CSSC[C@H](N)C(=O)OC | 0.21 to 0.48 | 0.27 to 0.54 | 0.4 to 0.65 | 0.11 | 6.37 |  |  | Active | Active |  |  |
| CN1CCN(C(=O)[C@@H](N)CSSC[C@H](N)C(=O)N2CCN(C)CC2)CC1.Cl.Cl.Cl.Cl | 0.3 to 0.4 | 0.32 to 0.5 | 0.52 to 0.66 | 19.8 | 0.26 | 7590 | 24.5 | Active | Active | Active | 2100 |
